Measurements as given in PMC9934649 (bioRxiv, 2023).
Entries after “also recorded” stand apart in the source; their conditions may differ.

Tests used:
[1] = test system: human motor neurons; experiment: Neuroprotection assay, ER stress induced by cyclopiazonic acid; type: cell-based; settings: for Motor neuron survival in response to ER stress: cyclopiazonic acid, 72 hours, 0.16–10 µM; for Motor neuron survival at low concentrations compared with AT-7519: low concentrations (<200 nM)
In short: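 Motor neurons came from NCRM-1 iPSCs carrying a VAChT:TdTomato reporter, differentiated as embryoid bodies for 16 days. They were plated at 2000 cells/well on laminin/poly-ornithine in neurobasal medium with anti-mitotics, B-27, N-2 and GDNF, BDNF, IGF-1 and CNTF. After 48 h, cells were co-treated with cyclopiazonic acid and test compound (4-fold dilutions, 0.16–10 µM, triplicate wells) for 72 h. Calcein AM live cells were counted as % of DMSO-treated survivors.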

[2] = target: T1, WT human CDKL5 (Homo sapiens, UniProt O76039); experiment: CDKL5 in vitro kinase assay; type: biochemical; settings: 10 or 100 nM compound, 50 µM ATP, vs untreated WT CDKL5
T1 sequence (O76039 1-960): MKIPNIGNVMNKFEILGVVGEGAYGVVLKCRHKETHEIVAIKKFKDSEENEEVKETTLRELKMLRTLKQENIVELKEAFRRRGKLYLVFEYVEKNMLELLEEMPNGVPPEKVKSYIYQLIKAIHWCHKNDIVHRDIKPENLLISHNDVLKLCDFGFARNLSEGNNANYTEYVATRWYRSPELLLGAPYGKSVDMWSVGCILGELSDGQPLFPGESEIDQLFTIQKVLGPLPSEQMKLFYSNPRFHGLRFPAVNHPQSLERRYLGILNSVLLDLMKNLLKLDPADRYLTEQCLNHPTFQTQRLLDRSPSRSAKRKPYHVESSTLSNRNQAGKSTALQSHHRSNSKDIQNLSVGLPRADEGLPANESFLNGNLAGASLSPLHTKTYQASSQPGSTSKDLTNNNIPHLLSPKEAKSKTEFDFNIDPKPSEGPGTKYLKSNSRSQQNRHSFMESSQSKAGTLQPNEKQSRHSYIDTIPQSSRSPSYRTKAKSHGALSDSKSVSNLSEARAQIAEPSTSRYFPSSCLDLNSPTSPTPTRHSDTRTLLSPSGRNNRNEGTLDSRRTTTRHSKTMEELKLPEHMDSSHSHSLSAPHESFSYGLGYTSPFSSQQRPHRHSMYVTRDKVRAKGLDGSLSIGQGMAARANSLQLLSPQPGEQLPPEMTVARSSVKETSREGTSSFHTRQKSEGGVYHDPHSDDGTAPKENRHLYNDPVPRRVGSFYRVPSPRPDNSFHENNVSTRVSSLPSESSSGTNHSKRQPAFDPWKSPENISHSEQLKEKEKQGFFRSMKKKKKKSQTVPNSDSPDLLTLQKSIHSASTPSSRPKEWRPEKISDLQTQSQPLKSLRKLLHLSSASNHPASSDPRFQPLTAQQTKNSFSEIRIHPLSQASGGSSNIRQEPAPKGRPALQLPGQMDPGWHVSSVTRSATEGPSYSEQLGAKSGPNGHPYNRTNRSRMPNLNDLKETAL
In short: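 FLAG-tagged WT human CDKL5, with a K42R kinase-dead control, was made by HeLa-lysate in vitro translation and purified on cobalt spin columns. Enzyme plus myelin basic protein substrate was incubated in kinase buffer with or without 50 µM ATP at 30 °C for 30 min, with test compound at 10 or 100 nM or DMSO. Read by ADP-Glo. Triplicate; one-way ANOVA with Dunnett's test.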

[3] = test system: CDKL5 expression; experiment: Western blot of CDKL5 expression in rat primary cortical neurons; type: cell-based; settings: 1 hour treatment
In short: (§1)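 Cortical neurons were taken from E18.5 Long Evans rat embryos (trypsin 0.25%, 15 min, 37 °C) and plated at 300,000/well on poly-D-lysine/laminin. At DIV11–14, cells were given 5 nM–5 µM test compound or DMSO for 1 h at 37 °C. Lysates were immunoblotted with ECL detection. pEB2 S222 was normalised to total EB2, pβ-catenin to total β-catenin, and CDKL5 to tubulin.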

[4] = test system: S33/37/T41 β-Catenin phosphorylation; type: cell-based; settings: rat primary cortical neurons, 1 hour, dose-response
In short: as §1

[5] = test system: S222 EB2 phosphorylation; experiment: Western blot of S222 EB2 phosphorylation in rat primary cortical neurons; type: cell-based; settings: 1 hour, 5 nM, 50 nM, 500 nM or 5 µM
In short: as §1

[6] = target: T2, CDKL5 (Homo sapiens, UniProt O76039); experiment: CDKL5 NanoBRET in-cell target engagement assay; type: cell-based
T2 sequence (O76039 1-960): T1 sequence (O76039 1-960)

[7] = target: DYRK1B (Homo sapiens, UniProt Q9Y463); experiment: Radiometric HotSpot kinase assay; type: biochemical; settings: enzymatic IC50 values
In short: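 Window was taken from enzymatic IC50s. DYRK1B: radiometric HotSpot assay at ATP Km, 10-point dose–response. GSK3β: radiometric assay at ATP Km, 9-point dose–response.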

[8] = target: GSK3β (Homo sapiens, UniProt P49841); experiment: GSK3β NanoBRET assay; type: cell-based; settings: GSK3β NanoBRET IC50, tracer K8
[9] = target: T2, CDKL5; experiment: CDKL5 split luciferase assay; type: binding; settings: compound 2 vs compound 4
In short: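 Luminescence-based competition binding assay: test compound displaces an active-site-dependent probe from CDKL5. Run as 12-point dose–response in duplicate to give IC50 values.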

[10] = target: GSK3α (Homo sapiens, UniProt P49840); experiment: GSK3α NanoBRET assay; type: cell-based; settings: GSK3α NanoBRET IC50, tracer K8
[11] = target: T3, CDKL5 kinase domain (Homo sapiens, UniProt O76039, T169D/Y171E); experiment: Thermal shift assay; type: binding; settings: all concentrations evaluated (12.5, 25, or 50 µM)
T3 sequence (O76039 1-303 T169D/Y171E): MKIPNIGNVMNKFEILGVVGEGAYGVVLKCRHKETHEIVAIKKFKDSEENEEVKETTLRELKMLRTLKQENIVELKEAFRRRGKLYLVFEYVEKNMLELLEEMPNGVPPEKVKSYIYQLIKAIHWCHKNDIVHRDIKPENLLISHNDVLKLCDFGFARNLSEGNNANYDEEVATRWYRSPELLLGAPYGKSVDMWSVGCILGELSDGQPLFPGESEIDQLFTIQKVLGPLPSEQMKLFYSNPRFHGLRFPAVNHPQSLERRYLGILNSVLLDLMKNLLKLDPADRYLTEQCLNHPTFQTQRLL
In short: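 The CDKL5 kinase domain (construct boundaries of 4BGQ) was used at 4 µM in 10 mM HEPES-NaOH pH 7.4, 500 mM NaCl with 5× SYPRO Orange. It was incubated with test compound at 12.5, 25 or 50 µM. Fluorescence was recorded on a real-time PCR instrument to derive melting-temperature shifts.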

DYRK1B, sequence (Q9Y463 whole entry): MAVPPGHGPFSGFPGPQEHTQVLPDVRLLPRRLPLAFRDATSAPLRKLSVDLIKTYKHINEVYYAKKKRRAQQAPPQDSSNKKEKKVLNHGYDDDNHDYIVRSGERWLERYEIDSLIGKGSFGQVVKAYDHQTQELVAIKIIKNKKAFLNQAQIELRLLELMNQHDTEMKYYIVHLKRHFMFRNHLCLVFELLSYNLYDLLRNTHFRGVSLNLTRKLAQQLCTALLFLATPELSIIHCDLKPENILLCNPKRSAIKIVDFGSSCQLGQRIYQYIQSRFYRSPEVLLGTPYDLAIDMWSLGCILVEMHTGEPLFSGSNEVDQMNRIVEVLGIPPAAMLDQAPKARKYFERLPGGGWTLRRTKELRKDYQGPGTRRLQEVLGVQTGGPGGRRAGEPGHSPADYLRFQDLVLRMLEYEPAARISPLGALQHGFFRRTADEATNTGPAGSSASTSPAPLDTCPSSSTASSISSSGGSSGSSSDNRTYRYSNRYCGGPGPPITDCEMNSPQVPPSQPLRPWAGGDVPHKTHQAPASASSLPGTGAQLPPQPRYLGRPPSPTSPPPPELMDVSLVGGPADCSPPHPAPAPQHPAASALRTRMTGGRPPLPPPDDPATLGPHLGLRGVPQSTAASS
GSK3α, sequence (P49840 whole entry, the tested form may be a part): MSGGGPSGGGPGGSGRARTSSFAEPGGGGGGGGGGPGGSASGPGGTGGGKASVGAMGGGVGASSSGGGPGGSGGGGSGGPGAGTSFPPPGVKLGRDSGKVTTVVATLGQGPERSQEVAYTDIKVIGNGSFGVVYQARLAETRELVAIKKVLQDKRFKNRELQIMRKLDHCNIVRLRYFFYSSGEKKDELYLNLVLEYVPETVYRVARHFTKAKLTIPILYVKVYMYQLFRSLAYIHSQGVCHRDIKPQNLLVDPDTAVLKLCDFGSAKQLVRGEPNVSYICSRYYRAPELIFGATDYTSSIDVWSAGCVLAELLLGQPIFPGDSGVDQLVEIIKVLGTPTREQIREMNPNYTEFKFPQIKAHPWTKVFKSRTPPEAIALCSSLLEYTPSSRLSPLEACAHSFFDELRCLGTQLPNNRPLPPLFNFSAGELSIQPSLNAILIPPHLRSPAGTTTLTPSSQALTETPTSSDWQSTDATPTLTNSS
GSK3β, sequence (P49841 whole entry): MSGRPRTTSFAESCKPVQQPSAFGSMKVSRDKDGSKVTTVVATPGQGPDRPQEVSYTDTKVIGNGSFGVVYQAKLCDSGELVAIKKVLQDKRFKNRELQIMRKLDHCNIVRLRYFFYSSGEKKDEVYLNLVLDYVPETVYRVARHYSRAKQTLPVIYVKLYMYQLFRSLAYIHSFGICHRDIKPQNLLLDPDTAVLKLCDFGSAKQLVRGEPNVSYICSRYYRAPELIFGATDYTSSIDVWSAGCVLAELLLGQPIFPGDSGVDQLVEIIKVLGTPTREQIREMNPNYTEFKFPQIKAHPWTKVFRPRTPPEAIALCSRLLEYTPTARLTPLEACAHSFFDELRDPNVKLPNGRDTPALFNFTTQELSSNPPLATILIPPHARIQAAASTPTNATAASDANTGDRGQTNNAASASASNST

SMILES	Motor neuron survival in response to ER stress [1]	Effect on CDKL5 kinase activity [2]	CDKL5 expression [3]	Motor neuron survival at low concentrations compared with AT-7519 [1]	Phosphorylation of β-catenin (S33/37/T41) [4]	Phosphorylation of EB2 (S222) [5]	IC50 [6] [nM]	Fold less active than compound 2 in CDKL5 NanoBRET ([6]; compound 4 vs compound 2)	Selectivity window between GSK3β and DYRK1B, the next most potently inhibited kinase [7] [fold]	IC50 [8] [nM]	Fold higher potency than compound 4 in split-luciferase CDKL5 assay [9] [fold]	IC50 [10] [nM]	Change in melting temperature (ΔTm), CDKL5 [11] [°C]
O=C(NC1CCNCC1)c1n[nH]cc1NC(=O)c1c(Cl)cccc1Cl [AT-7519, N-(4-piperidinyl)-4-(2,6-dichlorobenzoylamino)-1H-pyrazole-3-carboxamide, reference compound]	neuroprotective												
CCN1CCN(Cc2ccc(NC(=O)Nc3ccc(Oc4cc(NC)ncn4)cc3)cc2C(F)(F)F)CC1 [AST-487, reference compound]		robust, dose-dependent inhibition											
CS(=O)(=O)CCNCc1ccc(-c2ccc3ncnc(Nc4ccc(OCc5cccc(F)c5)c(Cl)c4)c3c2)o1 [lapatinib, reference compound]		No significant difference											
O=C(NCC1CCOCC1)c1n[nH]cc1NC(=O)c1c(F)cccc1F [Compound 4, 4-(2,6-difluorobenzamido)-N-((tetrahydro-2H-pyran-4-yl)methyl)-1H-pyrazole-3-carboxamide]	neuroprotective; also recorded: promote survival of motor neurons	No significant difference	not altered	better promoted motor neuron survival than AT-7519	reduced in a dose-dependent manner	only at the highest concentration	4400	~ 1000 ×	23				
O=C(Nc1c[nH]nc1C(=O)NC1CCNCC1)c1cc(F)cc(F)c1 [Compound 2, 4-(3,5-difluorobenzamido)-N-(piperidin-4-yl)-1H-pyrazole-3-carboxamide]	neuroprotective; also recorded: promote survival of motor neurons	robust, dose-dependent inhibition	not altered	better promoted motor neuron survival than AT-7519	reduced in a dose-dependent manner	inhibited in a dose-dependent manner	4.6			< 30	~130	< 30	> 6
